pIC50: −log10 of the molar value. Activity calls are given as the source filed them. No cut-off for these calls is given here.

For one experiment, the system named is A549. Nature of the experiment: Antiproliferative activity against human A549 cells incubated for 72 hrs by MTT assay. The note with it: A549, 72 h. It counts as functional, cell-based. For orientation: Tetrazolium dyes change colour on reduction, which living cells bring about.
A further experiment has as its system SK-BR-3. Briefly: Antiproliferation activity against human SK-BR-3 cells incubated for 72 hrs by MTT assay. The experiment is classed as functional, cell-based. The note with it: SK-BR-3, 72 h. The gist of the method: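 MTT assay. About 0.5–1 × 10⁴ cells/well were pre-incubated 12 h at 37 °C in 5% CO₂, then exposed to a concentration series of compound for 72 h. Formazan was dissolved in DMSO and absorbance read at 490 nm. Three wells per condition, three independent experiments. IC50 is the mean ± SD from the dose-response curves.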

For the next experiment, the system named is NCI-H1975. Nature of the experiment: Antiproliferative activity against human NCI-H1975 cells incubated for 72 hrs by MTT assay. The experiment is classed as functional, cell-based. The conditions noted are these: NCI-H1975, 72 h.
The next experiment deals with L02. Nature of the experiment: cytotoxicity against human HL-7702 cells assessed as reduction of cell viability incubated for 72 hrs by MTT assay. The experiment is classed as ADME, cell-based. The conditions noted are these: L02, 72 h.
Another experiment has as its system NCI-H838. Briefly: Antiproliferation activity against human NCI-H838 cells incubated for 72 hrs by MTT assay. The experiment is classed as functional, cell-based. The note with it: NCI-H838, 72 h.
Experiment [1] has as its target Receptor tyrosine-protein kinase erbB-2 (Homo sapiens, UniProt P04626). Briefly: Inhibition of HER2 (unknown origin) by mobility shift assay. The gist of the method:
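In vitro kinase activity was measured by mobility shift assay, run by a contract provider.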

The subject of the next experiment is A-431. Nature of the experiment: Antiproliferative activity against human A431 cells incubated for 72 hrs by MTT assay. The experiment is classed as functional, cell-based. The note with it: A-431, 72 h.
A further experiment has as its target Histone deacetylase 1 (Homo sapiens, UniProt Q13547). Nature of the experiment: Inhibition of HDAC1 (unknown origin).
For the next experiment, the system named is FHC. Nature of the experiment: Cytotoxicity against human FHC cells assessed as reduction of cell viability incubated for 72 hrs by MTT assay. It counts as ADME, cell-based.
Experiment [2] concerns the target T1, Epidermal growth factor receptor (Homo sapiens, UniProt P00533). Briefly: Inhibition of EGFR (unknown origin) by mobility shift assay.
Experiment [3] deals with Epidermal growth factor receptor (Homo sapiens, UniProt P00533, L858R/T790M). Nature of the experiment: Inhibition of EGFR L858R/T790M (unknown origin) by mobility shift assay.
Experiment [4] has as its target Epidermal growth factor receptor (Homo sapiens, UniProt P00533, L858R). Briefly: Inhibition of EGFR L858R (unknown origin) by mobility shift assay.
Experiment [5] has as its target Histone deacetylase (Homo sapiens) (UniProt Q13547+O15379+Q9UBN7+Q92769+Q9UQL6+Q8WUI4+Q9BY41+Q96DB2+P56524+Q9UKV0+Q969S8). Briefly: Inhibition of HDAC in human NCI-H1975 cells assessed as increase in histone H3 acetylation at 2.5 uM after 1 to 12 hrs by Western blot analysis. The experiment is classed as cell-based. The note with it: time lower 1.0 hrs, time upper […]. (Immunoblotting shows a protein as a band on a membrane.)

For experiment [6], the target named is T1, Epidermal growth factor receptor. Nature of the experiment: Inhibition of EGFR in human NCI-H1975 cells assessed as reduction in EGFR phosphorylation at Tyr-1173 residues at 1 uM after 48 hrs by Western blot analysis. The experiment is classed as cell-based. The gist of the method:
(§1)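 Cells were treated with compound for 48 h and lysed on ice for 30 min in RIPA buffer with protease and phosphatase inhibitors. Lysates were cleared at 14000 g, 4 °C, and protein quantified by BCA. Samples were boiled in loading buffer, run on 10–12% SDS-PAGE and transferred to PVDF. Membranes were blocked 2 h, incubated in primary antibody overnight at 4 °C, then in secondary antibody 2 h at room temperature.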

For experiment [7] the target is unchanged. Nature of the experiment: Inhibition of EGFR in human NCI-H1975 cells assessed as reduction in EGFR phosphorylation at Tyr-1068 residues at 1 uM after 48 hrs by Western blot analysis. It counts as cell-based. The gist of the method:
as §1

Histone deacetylase 1, sequence (Q13547 whole entry): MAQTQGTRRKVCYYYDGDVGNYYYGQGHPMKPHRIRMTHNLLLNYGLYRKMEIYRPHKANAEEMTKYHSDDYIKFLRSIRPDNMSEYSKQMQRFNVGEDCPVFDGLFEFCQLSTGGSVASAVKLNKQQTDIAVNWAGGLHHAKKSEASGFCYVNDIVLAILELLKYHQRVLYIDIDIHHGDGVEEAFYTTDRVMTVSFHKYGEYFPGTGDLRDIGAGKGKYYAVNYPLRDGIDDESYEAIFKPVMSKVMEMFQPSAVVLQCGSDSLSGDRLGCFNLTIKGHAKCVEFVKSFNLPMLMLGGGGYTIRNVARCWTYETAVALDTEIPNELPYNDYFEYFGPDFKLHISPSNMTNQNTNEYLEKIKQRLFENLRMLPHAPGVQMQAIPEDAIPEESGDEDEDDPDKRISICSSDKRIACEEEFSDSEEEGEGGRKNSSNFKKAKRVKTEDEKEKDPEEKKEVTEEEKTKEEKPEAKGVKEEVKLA
Receptor tyrosine-protein kinase erbB-2, sequence (P04626 whole entry): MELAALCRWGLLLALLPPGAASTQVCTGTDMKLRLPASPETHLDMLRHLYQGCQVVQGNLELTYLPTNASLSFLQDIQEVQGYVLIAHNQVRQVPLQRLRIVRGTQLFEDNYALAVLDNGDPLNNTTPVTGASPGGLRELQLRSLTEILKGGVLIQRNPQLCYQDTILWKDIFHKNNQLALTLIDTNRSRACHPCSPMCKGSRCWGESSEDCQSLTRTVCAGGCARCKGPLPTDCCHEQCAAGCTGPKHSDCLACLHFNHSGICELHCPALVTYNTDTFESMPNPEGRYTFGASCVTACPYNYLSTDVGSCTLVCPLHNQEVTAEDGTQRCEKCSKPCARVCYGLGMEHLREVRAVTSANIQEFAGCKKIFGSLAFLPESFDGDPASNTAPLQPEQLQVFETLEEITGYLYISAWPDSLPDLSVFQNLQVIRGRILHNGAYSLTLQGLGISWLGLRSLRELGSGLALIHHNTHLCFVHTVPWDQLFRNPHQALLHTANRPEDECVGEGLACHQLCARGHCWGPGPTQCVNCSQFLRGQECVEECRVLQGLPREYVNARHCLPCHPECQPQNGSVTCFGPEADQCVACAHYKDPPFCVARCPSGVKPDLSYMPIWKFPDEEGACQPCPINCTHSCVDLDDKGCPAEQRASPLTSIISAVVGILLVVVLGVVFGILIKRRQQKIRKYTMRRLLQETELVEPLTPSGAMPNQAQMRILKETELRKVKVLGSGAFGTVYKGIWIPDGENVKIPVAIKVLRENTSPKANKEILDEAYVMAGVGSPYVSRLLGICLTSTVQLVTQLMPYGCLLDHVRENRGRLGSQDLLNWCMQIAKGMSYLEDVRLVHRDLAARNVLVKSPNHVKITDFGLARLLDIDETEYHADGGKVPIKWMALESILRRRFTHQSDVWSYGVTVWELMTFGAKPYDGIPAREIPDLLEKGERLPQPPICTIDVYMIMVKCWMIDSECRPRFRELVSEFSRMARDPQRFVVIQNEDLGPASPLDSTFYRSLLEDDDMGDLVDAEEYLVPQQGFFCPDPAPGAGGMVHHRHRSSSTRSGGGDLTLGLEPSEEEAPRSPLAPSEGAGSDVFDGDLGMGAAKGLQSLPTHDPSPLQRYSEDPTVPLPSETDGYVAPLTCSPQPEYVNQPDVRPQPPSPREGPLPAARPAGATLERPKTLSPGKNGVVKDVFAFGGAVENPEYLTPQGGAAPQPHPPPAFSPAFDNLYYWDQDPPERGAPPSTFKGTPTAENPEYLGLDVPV
Epidermal growth factor receptor (Homo sapiens, UniProt P00533, L858R/T790M), sequence (P00533 25-1210 T790M/L858R limits assumed): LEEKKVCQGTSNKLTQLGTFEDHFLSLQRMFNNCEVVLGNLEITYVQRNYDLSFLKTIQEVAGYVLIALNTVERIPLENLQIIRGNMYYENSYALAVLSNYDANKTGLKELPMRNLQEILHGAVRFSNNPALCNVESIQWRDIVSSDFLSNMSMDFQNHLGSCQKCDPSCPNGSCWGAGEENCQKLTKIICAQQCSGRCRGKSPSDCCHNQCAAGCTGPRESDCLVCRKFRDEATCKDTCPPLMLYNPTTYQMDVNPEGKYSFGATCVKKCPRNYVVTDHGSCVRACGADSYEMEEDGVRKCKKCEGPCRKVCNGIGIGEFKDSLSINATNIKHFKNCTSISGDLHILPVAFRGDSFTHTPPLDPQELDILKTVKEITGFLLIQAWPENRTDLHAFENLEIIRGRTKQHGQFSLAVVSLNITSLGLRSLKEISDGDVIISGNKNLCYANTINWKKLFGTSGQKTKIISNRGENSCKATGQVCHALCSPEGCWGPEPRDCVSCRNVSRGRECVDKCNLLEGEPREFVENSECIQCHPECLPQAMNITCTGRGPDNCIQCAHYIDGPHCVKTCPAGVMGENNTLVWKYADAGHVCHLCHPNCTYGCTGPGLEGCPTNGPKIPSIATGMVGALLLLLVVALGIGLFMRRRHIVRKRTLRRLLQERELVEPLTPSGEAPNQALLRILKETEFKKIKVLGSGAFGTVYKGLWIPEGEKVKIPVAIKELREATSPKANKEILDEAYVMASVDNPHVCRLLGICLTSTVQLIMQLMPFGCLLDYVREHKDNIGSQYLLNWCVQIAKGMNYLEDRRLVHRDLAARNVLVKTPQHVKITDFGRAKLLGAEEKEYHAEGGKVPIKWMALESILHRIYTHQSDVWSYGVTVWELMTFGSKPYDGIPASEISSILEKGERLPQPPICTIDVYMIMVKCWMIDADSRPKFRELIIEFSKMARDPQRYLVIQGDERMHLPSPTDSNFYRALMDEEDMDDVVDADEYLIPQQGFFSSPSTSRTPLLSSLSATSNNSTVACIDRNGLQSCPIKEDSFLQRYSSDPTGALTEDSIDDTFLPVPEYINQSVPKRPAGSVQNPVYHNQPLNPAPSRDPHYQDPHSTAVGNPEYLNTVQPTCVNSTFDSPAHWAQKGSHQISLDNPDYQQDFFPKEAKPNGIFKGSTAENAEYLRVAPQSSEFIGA
T1 sequence (P00533 whole entry): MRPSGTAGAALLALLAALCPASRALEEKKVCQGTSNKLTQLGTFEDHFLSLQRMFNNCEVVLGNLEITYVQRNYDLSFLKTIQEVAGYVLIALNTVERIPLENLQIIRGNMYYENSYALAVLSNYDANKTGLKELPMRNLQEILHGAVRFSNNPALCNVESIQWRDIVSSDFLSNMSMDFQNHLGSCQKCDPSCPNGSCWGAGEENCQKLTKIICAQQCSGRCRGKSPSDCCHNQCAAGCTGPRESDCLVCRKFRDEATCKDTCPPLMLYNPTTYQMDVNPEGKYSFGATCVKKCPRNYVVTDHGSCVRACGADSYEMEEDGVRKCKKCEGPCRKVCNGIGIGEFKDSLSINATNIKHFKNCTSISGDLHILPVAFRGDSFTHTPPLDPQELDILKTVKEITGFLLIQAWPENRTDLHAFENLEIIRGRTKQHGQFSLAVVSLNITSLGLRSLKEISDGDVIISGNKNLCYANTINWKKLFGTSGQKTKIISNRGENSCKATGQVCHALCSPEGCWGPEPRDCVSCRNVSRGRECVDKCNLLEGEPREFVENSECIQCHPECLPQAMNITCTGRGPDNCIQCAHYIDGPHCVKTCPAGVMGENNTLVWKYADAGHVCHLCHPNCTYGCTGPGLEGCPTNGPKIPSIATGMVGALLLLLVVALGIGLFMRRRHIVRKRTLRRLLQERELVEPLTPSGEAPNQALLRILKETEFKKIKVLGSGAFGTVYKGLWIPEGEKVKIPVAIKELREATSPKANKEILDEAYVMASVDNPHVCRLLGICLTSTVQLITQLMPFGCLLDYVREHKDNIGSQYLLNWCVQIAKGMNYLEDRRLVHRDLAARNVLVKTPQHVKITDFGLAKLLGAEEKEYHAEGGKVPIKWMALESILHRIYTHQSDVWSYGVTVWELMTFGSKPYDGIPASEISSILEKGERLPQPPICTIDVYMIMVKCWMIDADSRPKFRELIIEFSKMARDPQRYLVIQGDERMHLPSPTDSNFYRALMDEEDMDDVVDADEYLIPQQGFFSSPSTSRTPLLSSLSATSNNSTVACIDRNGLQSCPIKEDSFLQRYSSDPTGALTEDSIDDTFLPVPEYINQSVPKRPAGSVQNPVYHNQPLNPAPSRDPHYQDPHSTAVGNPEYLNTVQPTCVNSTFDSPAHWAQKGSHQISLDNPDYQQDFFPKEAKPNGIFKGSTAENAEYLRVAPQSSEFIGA

Usually pIC50 stands for the IC50 on a negative log10 scale, so that one unit is a factor of ten. Turning to `C=CC(=O)Nc1cc2c(Nc3cccc(Cl)c3F)ncnc2cc1OCc1cn(CCCC(=O)NO)nn1`, the pIC50 in the experiment on A549 is below 4.30; with SK-BR-3 it was below 4.30; with NCI-H1975, 5.55; in the experiment on L02, below 4.60; in the experiment with NCI-H838, below 4.30; in experiment [1], 8.10. Further, the pIC50 in the experiment on A-431 is 4.77; against Histone deacetylase 1 it was 7.47; in the experiment on FHC, below 4.60.

On to `C=CC(=O)Nc1cc2c(Nc3cccc(Cl)c3F)ncnc2cc1OCc1cn(CCCCC(=O)NO)nn1`, for which the pIC50 was below 4.30 with A549; below 4.30 in the experiment on SK-BR-3; 5.38 with NCI-H1975; below 4.60 with L02; below 4.30 in the experiment on NCI-H838; 9.36 in experiment [2]. Also, the pIC50 in [1] was 7.80; in experiment [3] it was 7.77; in experiment [4], 8.92; with A-431 it was 4.81; against Histone deacetylase 1, 6.88; in the experiment with FHC, below 4.60.

For the molecule `C=CC(=O)Nc1cc2c(Nc3cccc(Cl)c3F)ncnc2cc1OCc1cn(CCC(=O)NO)nn1`, the pIC50 in the experiment with A549 is below 4.30; in the experiment on SK-BR-3 it was below 4.30; with NCI-H1975, 5.18; in the experiment on L02, below 4.60; in the experiment with NCI-H838, below 4.30; in experiment [2] it was 9.47. Also, the pIC50 in experiment [1] is 7.89; in experiment [3], 8.08; in [4] it was 8.96; with A-431, 4.83; against Histone deacetylase 1, 7.36; in the experiment with FHC, below 4.60.

With `COc1cc2ncnc(Nc3ccc(F)c(Cl)c3)c2cc1OCCCN1CCOCC1`, the inhibition entry in [5] is “Active”.

Molecule `O=C(CCCCCCC(=O)Nc1ccccc1)NO` [VORINOSTAT] had a pIC50 in the experiment on SK-BR-3 of 5.67. The inhibition entry in experiment [6] and in [7] was “inactive” in each case.

`C=CC(=O)Nc1cc2c(Nc3ccc(OCc4cccc(F)c4)c(Cl)c3)ncnc2cc1OCc1cn(CCCC(=O)NO)nn1`: the pIC50 with A549 was below 4.30; with SK-BR-3 it was 4.69; in the experiment with NCI-H1975, 4.92; in the experiment with L02 it was below 4.60; in the experiment on NCI-H838, below 4.30; in [2] it was 8.74. Further, the pIC50 in experiment [1] was 8.43; in experiment [3], 7.82; in experiment [4] it was 8.54; with A-431 it was 4.70; on Histone deacetylase 1, below 6.00; with FHC it was below 4.60.

For the molecule `C=CC(=O)Nc1cc2c(Nc3ccc(OCc4cccc(F)c4)c(Cl)c3)ncnc2cc1OCc1cn(CCCCC(=O)NO)nn1`, the pIC50 in the experiment with A549 was below 4.30; in the experiment on SK-BR-3, 4.80; in the experiment on NCI-H1975, 4.84; in the experiment with L02, below 4.60; in the experiment with NCI-H838, below 4.30; in experiment [2], 8.82. For the same molecule, the pIC50 is 8.42 in experiment [1]; 7.85 in experiment [3]; 8.59 in experiment [4]; 4.73 in the experiment with A-431; below 6.00 at Histone deacetylase 1; below 4.60 in the experiment on FHC.

`C=CC(=O)Nc1cc2c(Nc3ccc(F)c(Cl)c3)ncnc2cc1OCc1cn(CCCCC(=O)NO)nn1`: the pIC50 was below 4.30 in the experiment with A549; 4.70 in the experiment on SK-BR-3; 5.60 in the experiment with NCI-H1975; below 4.60 in the experiment on L02; below 4.30 with NCI-H838; 9.46 in [2]. In addition, the pIC50 in experiment [1] is 8.14; in experiment [3], 8.74; in experiment [4], 9.06; in the experiment with A-431, 4.82; against Histone deacetylase 1, 6.53; with FHC it was below 4.60.

As to `C=CC(=O)Nc1cc2c(Nc3ccc(F)c(Cl)c3)ncnc2cc1OCc1cn(CCC(=O)NO)nn1`, the pIC50 was below 4.30 with A549; below 4.30 in the experiment with SK-BR-3; 5.35 in the experiment with NCI-H1975; below 4.60 with L02; below 4.30 in the experiment on NCI-H838; 9.48 in [2]. Besides, the pIC50 in experiment [1] is 8.27; in experiment [3] it was 8.64; in experiment [4] it was 8.96; with A-431 it was 4.66; at Histone deacetylase 1, 7.03; with FHC it was below 4.60.

For `C=CC(=O)Nc1cc2c(Nc3ccc(OCc4cccc(F)c4)c(Cl)c3)ncnc2cc1OCc1cn(CCC(=O)NO)nn1`, the pIC50 with A549 was below 4.30; in the experiment with SK-BR-3, 4.61; in the experiment with NCI-H1975 it was 4.68; with L02, below 4.60; in the experiment on NCI-H838, below 4.30; in [2], 8.96. In addition, the pIC50 in [1] is 8.43; in experiment [3] it was 7.80; in experiment [4], 8.66; with A-431, 4.79; at Histone deacetylase 1, below 6.00; in the experiment with FHC, below 4.60.
